Data from ChEMBL document CHEMBL1139862, “Malaria-infected mice are cured by a single dose of novel artemisinin derivatives” (2007).

How the values were obtained:
Assay type in all cases: functional
Mus musculus [1] = assay: Survival of Plasmodium berghei GFP infected mice (Mus musculus) at 10 mg/kg, subcutaneous after single dose
Method in brief: (§1)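 Single subcutaneous dose given on day 1 after infection; vehicle Tween 80 (70%)/ethanol (30%), then 10× dilution with water. Three animals per dimer group. Read-out is average survival in days after infection. Mice alive at day 30 were sacrificed, and if no parasites were detected they were counted cured. Parasitemia was measured by flow cytometry.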

Mus musculus [2] = assay: Survival of Plasmodium berghei GFP infected mice (Mus musculus) at 30 mg/kg, peroral after three doses; details: route oral
Method in brief: as §1, with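 “Three consecutive daily oral doses starting” for “Single subcutaneous dose given on”, “Survivors” for “Mice alive”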

Mus musculus [3] = assay: Survival of Plasmodium berghei GFP infected mice (Mus musculus) at 3 mg/kg, subcutaneous after single dose; method in brief: as §1
Mus musculus [4] = assay: Survival of Plasmodium berghei GFP infected mice (Mus musculus) at 30 mg/kg, subcutaneous after single dose; method in brief: as §1

## C[C@H]1[C@@H](CC(O)(COCc2ccncc2)C[C@H]2O[C@@H]3O[C@@]4(C)CC[C@H]5[C@H](C)CC[C@@H]([C@H]2C)[C@@]35OO4)O[C@@H]2O[C@@]3(C)CC[C@H]4[C@H](C)CC[C@@H]1[C@@]24OO3 (some centres not stated)
Mus musculus [1]
  Survival: 13.3 days
Mus musculus [2]
  Survival: >30 days
Mus musculus [3]
  Survival: 9.7 days
Mus musculus [4]
  Survival: 15 days

## C[C@H]1[C@@H](CC(CNc2ccccc2)C[C@H]2O[C@@H]3O[C@@]4(C)CC[C@H]5[C@H](C)CC[C@@H]([C@H]2C)[C@@]35OO4)O[C@@H]2O[C@@]3(C)CC[C@H]4[C@H](C)CC[C@@H]1[C@@]24OO3 (some centres not stated)
Mus musculus [1]
  Survival: 12.3 days
Mus musculus [3]
  Survival: 8 days
Mus musculus [4]
  Survival: >30 days

## C[C@H]1[C@@H](CC(C[C@H]2O[C@H]3O[C@@]4(C)CC[C@H]5[C@H](C)CC[C@@H]([C@H]2C)[C@@]35OO4)C(=O)NCc2ccccc2)O[C@@H]2O[C@@]3(C)CC[C@H]4[C@H](C)CC[C@@H]1[C@@]24OO3 (some centres not stated)
Mus musculus [1]
  Survival: 15 days
Mus musculus [2]
  Survival: 12.7 days
Mus musculus [3]
  Survival: 12.3 days
Mus musculus [4]
  Survival: >30 days

## C[C@H]1[C@@H](CC(C[C@H]2O[C@H]3O[C@@]4(C)CC[C@H]5[C@H](C)CC[C@@H]([C@H]2C)[C@@]35OO4)C(=O)NNC(=O)c2ccncc2)O[C@@H]2O[C@@]3(C)CC[C@H]4[C@H](C)CC[C@@H]1[C@@]24OO3 (some centres not stated)
Mus musculus [1]
  Survival: 10 days
Mus musculus [2]
  Survival: 7 days
Mus musculus [3]
  Survival: 9 days
Mus musculus [4]
  Survival: >30 days

## C[C@H]1[C@@H](CC(C[C@H]2O[C@H]3O[C@@]4(C)CC[C@H]5[C@H](C)CC[C@@H]([C@H]2C)[C@@]35OO4)C(=O)NC(C)(C)C)O[C@@H]2O[C@@]3(C)CC[C@H]4[C@H](C)CC[C@@H]1[C@@]24OO3 (some centres not stated)
Mus musculus [1]
  Survival: 25.3 days
Mus musculus [2]
  Survival: 14.7 days
Mus musculus [3]
  Survival: 14 days
Mus musculus [4]
  Survival: >30 days

## C[C@H]1[C@H](OC(=O)CCC(=O)O)O[C@@H]2O[C@@]3(C)CC[C@H]4[C@H](C)CC[C@@H]1[C@@]24OO3 [ARTESUNATE]
Mus musculus [1]
  Survival: 8.6 days
Mus musculus [2]
  Survival: 7.5 days
Mus musculus [3]
  Survival: 7.3 days
Mus musculus [4]
  Survival: 9.1 days

## Cc1ccc(COCC(C[C@H]2O[C@@H]3O[C@@]4(C)CC[C@H]5[C@H](C)CC[C@@H]([C@H]2C)[C@@]35OO4)C[C@H]2O[C@@H]3O[C@@]4(C)CC[C@H]5[C@H](C)CC[C@@H]([C@H]2C)[C@@]35OO4)cc1 (some centres not stated)
Mus musculus [1]
  Survival: 10 days
Mus musculus [2]
  Survival: >30 days
Mus musculus [3]
  Survival: 8 days
Mus musculus [4]
  Survival: 27 days
